{"source": "ChEMBL document CHEMBL2321684", "about": "“Novel hybrids of optically active ring-opened 3-n-butylphthalide derivative and isosorbide as potential anti-ischemic stroke agents” (J Med Chem, 2013)", "key": {"[1]": {"assay": "Antiplatelet aggregation activity in rabbit platelets assessed as inhibition of arachidonic acid-induced platelet aggregation incubated for 5 mins prior to arachidonic acid-challenge measured within 5 mins by Born's turbidimetric analysis", "format": "functional, cell-based", "details": "Oryctolagus cuniculus", "method_in_brief": "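Rabbit citrated PRP was adjusted to 400−450 × 10⁹ platelets/L and preincubated for 5 min at 37 °C with vehicle DMSO or compound at 0.1−1.6 mM (at least five concentrations). Aggregation was induced with arachidonic acid (0.33 mM, per the methods text). Maximum aggregation rate was recorded over 5 min by Born's turbidimetry, and IC₅₀ was derived from inhibition versus vehicle (mean ± SD).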"}, "[2]": {"assay": "Stability in artificial gastric juice assessed as compound remaining at pH 1.5 after 4 hr by HPLC analysis", "format": "physicochemical", "details": "simulated gi fluid, pH 1.5, 4 h"}, "Rattus norvegicus [3]": {"tested_on": "Rattus norvegicus", "assay": "Antithrombotic activity in Sprague-Dawley rat assessed as reduction in arteriovenous shunt-induced dry thrombus weight at 340 mg/kg, administered via gavage for 7 days prior to arteriovenous shunt-challenge measured up to 15 mins relative to control", "format": "functional, organism-based", "design": "dose 340 mg/kg", "method_in_brief": "(§1)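 Male SD rats (250−280 g), n = 12 per group, dosed by gavage daily for 7 days in 0.5% CMC-Na. Two hours after the last dose, rats were anesthetized with chloral hydrate (300 mg/kg ip). A saline-filled 14 cm polyethylene catheter holding a 6 cm silk thread linked the left jugular vein and right carotid artery for 15 min. The thrombus was then weighed wet and dry. Results are mean ± SD, analysed by ANOVA/Tukey.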"}, "Rattus norvegicus [4]": {"tested_on": "Rattus norvegicus", "assay": "Antiischemic activity in Sprague-Dawley rat assessed as reduction in middle cerebral artery occlusion-induced necrosis in neurons at 80 mg/kg administered via gavage for 7 days prior to middle cerebral artery occlusion-challenge measured after 24 hrs by microscopic analysis", "format": "functional, organism-based", "design": "dose 80 mg/kg", "method_in_brief": "(§2)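 Male SD rats (280−320 g), n = 12 per group, dosed by gavage daily for 7 days in 0.5% CMC-Na vehicle. Sham animals received vehicle only. Two hours after the last dose, rats were anesthetized with chloral hydrate (300 mg/kg ip) and given MCAO for 2 h, then reperfused. Body temperature was held at 37 °C. All endpoints were read at 24 h post reperfusion.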"}, "[5]": {"assay": "Aqueous solubility of the compound after 5 hrs by UV-spectrophotometric analysis", "format": "physicochemical", "details": "water"}, "[6]": {"assay": "Plasma concentration in ICR mouse at 680 mg/kg, po after 2 hrs by HPLC analysis", "format": "ADME, organism-based", "design": "dose 680 mg/kg, route oral", "method_in_brief": "(§3)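 Male ICR mice (30−35 g), n = 6 per time point, were given a single 680 mg/kg gavage dose and sacrificed at 0.5, 1, 2, 4 and 8 h. Brains were rinsed, weighed and homogenized in 3 volumes of saline. Plasma and homogenate were precipitated with 3 volumes of acetonitrile.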"}, "Rattus norvegicus [7]": {"tested_on": "Rattus norvegicus", "assay": "Antiischemic activity in Sprague-Dawley rat assessed as reduction in middle cerebral artery occlusion-induced neurological deficit scores at 80 mg/kg administered via gavage for 7 days prior to middle cerebral artery occlusion-challenge measured after 24 hrs relative to control", "format": "functional, organism-based", "design": "dose 80 mg/kg", "method_in_brief": "as §2"}, "[8]": {"assay": "Stability in artificial gastric juice assessed as compound remaining at pH 1.5 after 2 hr by HPLC analysis", "format": "physicochemical", "details": "simulated gi fluid, pH 1.5, 2 h"}, "Rattus norvegicus [9]": {"tested_on": "Rattus norvegicus", "assay": "Antiischemic activity in Sprague-Dawley rat assessed as reduction in middle cerebral artery occlusion-induced infarct size in brain at 340 mg/kg administered via gavage for 7 days prior to middle cerebral artery occlusion-challenge measured after 24 hrs by triphenyltetrazolium chloride assay relative to control", "format": "functional, organism-based", "design": "dose 340 mg/kg", "method_in_brief": "as §2"}, "[10]": {"assay": "Biodistribution in ICR mouse brain at 680 mg/kg, po after 1 hr by HPLC analysis", "format": "ADME, organism-based", "design": "dose 680 mg/kg, route oral", "details": "read-out: Drug uptake", "method_in_brief": "as §3"}, "[11]": {"assay": "Biodistribution in ICR mouse brain at 680 mg/kg, po after 4 hrs by HPLC analysis", "format": "ADME, organism-based", "design": "dose 680 mg/kg, route oral", "details": "read-out: Drug uptake", "method_in_brief": "as §3"}, "Rattus norvegicus [12]": {"tested_on": "Rattus norvegicus", "assay": "Antiischemic activity in Sprague-Dawley rat assessed as reduction in middle cerebral artery occlusion-induced abnormal changes in brain at 80 mg/kg administered via gavage for 7 days prior to middle cerebral artery occlusion-challenge measured after 24 hrs by microscopic analysis", "format": "functional, organism-based", "design": "dose 80 mg/kg", "method_in_brief": "as §2"}, "[13]": {"assay": "Stability in artificial gastric juice assessed as compound remaining at pH 1.5 after 8 hr by HPLC analysis", "format": "physicochemical", "details": "simulated gi fluid, pH 1.5, 8 h"}, "Rattus norvegicus [14]": {"tested_on": "Rattus norvegicus", "assay": "Antiischemic activity in Sprague-Dawley rat assessed as reduction in middle cerebral artery occlusion-induced water content in brain at 340 mg/kg administered via gavage for 7 days prior to middle cerebral artery occlusion-challenge measured after 24 hrs relative to control", "format": "functional, organism-based", "design": "dose 340 mg/kg", "method_in_brief": "as §2"}, "[15]": {"assay": "Biodistribution in ICR mouse brain at 680 mg/kg, po after 2 hrs by HPLC analysis", "format": "ADME, organism-based", "design": "dose 680 mg/kg, route oral", "details": "read-out: Drug uptake", "method_in_brief": "as §3"}, "Rattus norvegicus [16]": {"tested_on": "Rattus norvegicus", "assay": "Antithrombotic activity in Sprague-Dawley rat assessed as reduction in arteriovenous shunt-induced wet thrombus weight at 80 mg/kg, administered via gavage for 7 days prior to arteriovenous shunt-challenge measured up to 15 mins relative to control", "format": "functional, organism-based", "design": "dose 80 mg/kg", "method_in_brief": "as §1"}, "[17]": {"assay": "Stability in artificial intestinal juice assessed as compound remaining at pH 6.8 after 4 hr by HPLC analysis", "format": "physicochemical", "details": "simulated gi fluid, pH 6.8, 4 h"}, "[18]": {"assay": "Stability in artificial intestinal juice assessed as compound remaining at pH 6.8 after 8 hr by HPLC analysis", "format": "physicochemical", "details": "simulated gi fluid, pH 6.8, 8 h"}, "Rattus norvegicus [19]": {"tested_on": "Rattus norvegicus", "assay": "Antiischemic activity in Sprague-Dawley rat assessed as reduction in middle cerebral artery occlusion-induced inflammatory infiltrates in brain at 340 mg/kg administered via gavage for 7 days prior to middle cerebral artery occlusion-challenge measured after 24 hrs by microscopic analysis", "format": "functional, organism-based", "design": "dose 340 mg/kg", "method_in_brief": "as §2"}, "[20]": {"assay": "Biodistribution in ICR mouse brain at 680 mg/kg, po after 0.5 hrs by HPLC analysis", "format": "ADME, organism-based", "design": "dose 680 mg/kg, route oral", "details": "read-out: Drug uptake", "method_in_brief": "as §3"}, "Rattus norvegicus [21]": {"tested_on": "Rattus norvegicus", "assay": "Antithrombotic activity in Sprague-Dawley rat assessed as reduction in arteriovenous shunt-induced dry thrombus weight at 80 mg/kg, administered via gavage for 7 days prior to arteriovenous shunt-challenge measured up to 15 mins relative to control", "format": "functional, organism-based", "design": "dose 80 mg/kg", "method_in_brief": "as §1"}, "[22]": {"assay": "Plasma concentration in ICR mouse at 680 mg/kg, po after 8 hrs by HPLC analysis", "format": "ADME, organism-based", "design": "dose 680 mg/kg, route oral", "method_in_brief": "as §3"}, "[23]": {"assay": "Plasma concentration in ICR mouse at 680 mg/kg, po after 4 hrs by HPLC analysis", "format": "ADME, organism-based", "design": "dose 680 mg/kg, route oral", "method_in_brief": "as §3"}, "Rattus norvegicus [24]": {"tested_on": "Rattus norvegicus", "assay": "Antiischemic activity in Sprague-Dawley rat assessed as reduction in middle cerebral artery occlusion-induced infarct size in brain at 80 mg/kg administered via gavage for 7 days prior to middle cerebral artery occlusion-challenge measured after 24 hrs by triphenyltetrazolium chloride assay relative to control", "format": "functional, organism-based", "design": "dose 80 mg/kg", "method_in_brief": "as §2"}, "[25]": {"assay": "Stability in artificial intestinal juice assessed as compound remaining at pH 6.8 after 1 hr by HPLC analysis", "format": "physicochemical", "details": "simulated gi fluid, pH 6.8, 1 h"}, "[26]": {"assay": "Antiplatelet aggregation activity in rabbit platelets assessed as inhibition of ADP-induced platelet aggregation incubated for 5 mins prior to ADP-challenge measured within 5 mins by Born's turbidimetric analysis", "format": "functional, cell-based", "details": "Oryctolagus cuniculus"}, "Rattus norvegicus [27]": {"tested_on": "Rattus norvegicus", "assay": "Antiischemic activity in Sprague-Dawley rat assessed as reduction in middle cerebral artery occlusion-induced necrosis in neurons at 340 mg/kg administered via gavage for 7 days prior to middle cerebral artery occlusion-challenge measured after 24 hrs by microscopic analysis", "format": "functional, organism-based", "design": "dose 340 mg/kg", "method_in_brief": "as §2"}, "[28]": {"assay": "Biodistribution in ICR mouse brain at 680 mg/kg, po after 8 hrs by HPLC analysis", "format": "ADME, organism-based", "design": "dose 680 mg/kg, route oral", "details": "read-out: Drug uptake", "method_in_brief": "as §3"}, "Rattus norvegicus [29]": {"tested_on": "Rattus norvegicus", "assay": "Antiischemic activity in Sprague-Dawley rat assessed as reduction in middle cerebral artery occlusion-induced abnormal changes in brain at 340 mg/kg administered via gavage for 7 days prior to middle cerebral artery occlusion-challenge measured after 24 hrs by microscopic analysis", "format": "functional, organism-based", "design": "dose 340 mg/kg", "method_in_brief": "as §2"}}, "note": "Activity calls are given as the source filed them. No cut-off for these calls is given here."}
{"molecule": "CCCC[C@H](OC(=O)CN1CCN(C)CC1)c1ccccc1C(=O)O[C@H]1CO[C@H]2[C@@H]1OC[C@H]2OC(=O)c1ccccc1[C@H](CCCC)OC(=O)CN1CCN(C)CC1", "values": [{"measurement": "IC50", "setting": "[1]", "result": 50, "unit": "µM"}, {"measurement": "Stability", "setting": "[2]", "result": 4.79, "unit": "µM"}, {"measurement": "Activity", "setting": "Rattus norvegicus [3]", "result": "Active"}, {"measurement": "Activity", "setting": "Rattus norvegicus [4]", "result": "Active"}, {"measurement": "solubility at 5 h", "setting": "[5]", "result": 11.2, "unit": "mg/mL"}, {"measurement": "concentration at 2 h", "setting": "[6]", "result": 186, "unit": "ng/mL"}, {"measurement": "Activity", "setting": "Rattus norvegicus [7]", "result": "Active"}, {"measurement": "Stability", "setting": "[8]", "result": 5, "unit": "µM"}, {"measurement": "Activity", "setting": "Rattus norvegicus [9]", "result": "Active"}, {"measurement": "concentration at 1 h", "setting": "[10]", "result": 260, "unit": "ng/mL"}, {"measurement": "concentration at 4 h", "setting": "[11]", "result": 54.3, "unit": "ng/mL"}, {"measurement": "Activity", "setting": "Rattus norvegicus [12]", "result": "Active"}, {"measurement": "Stability", "setting": "[13]", "result": 4.96, "unit": "µM"}, {"measurement": "Activity", "setting": "Rattus norvegicus [14]", "result": "Active"}, {"measurement": "concentration at 2 h", "setting": "[15]", "result": 174, "unit": "ng/mL"}, {"measurement": "Activity", "setting": "Rattus norvegicus [16]", "result": "Active"}, {"measurement": "Stability", "setting": "[17]", "result": 4.89, "unit": "µM"}, {"measurement": "Stability", "setting": "[18]", "result": 4.92, "unit": "µM"}, {"measurement": "Activity", "setting": "Rattus norvegicus [19]", "result": "Active"}, {"measurement": "concentration at 0.5 h", "setting": "[20]", "result": 408, "unit": "ng/mL"}, {"measurement": "Activity", "setting": "Rattus norvegicus [21]", "result": "Active"}, {"measurement": "concentration at 8 h", "setting": "[22]", "result": 69.7, "unit": "ng/mL"}, {"measurement": "concentration at 4 h", "setting": "[23]", "result": 126, "unit": "ng/mL"}, {"measurement": "Activity", "setting": "Rattus norvegicus [24]", "result": "Active"}, {"measurement": "Stability", "setting": "[25]", "result": 4.86, "unit": "µM"}, {"measurement": "IC50", "setting": "[26]", "result": 70, "unit": "µM"}, {"measurement": "Activity", "setting": "Rattus norvegicus [27]", "result": "Active"}, {"measurement": "concentration at 8 h", "setting": "[28]", "result": 16.7, "unit": "ng/mL"}, {"measurement": "Activity", "setting": "Rattus norvegicus [29]", "result": "Active"}]}
